Columns and labels:
Stomoxys calcitrans [1] = experiment: Insecticidal property against Stomoxys calcitrans measured as lowest concentration in bovine serum vs adult stable fly giving > 90% mortality; format: functional
In short: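 Serum titrated with compound from 100 ppm downward was soaked into dental wicks and placed in dishes with 10 chilled adult stable flies. Kept about 48 h at about 25 °C and 75–85% humidity. Percent mortality was scored at 24 and 48 h against a wick with control serum only.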

[2] = Partition coefficient (logP) (HPLC); format: physicochemical; conditions: octanol/water
In short: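 Partition coefficient measured chromatographically.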

[3] = The pKa value in aqueous solution.; format: physicochemical
In short: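 pKa measured in aqueous solution.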

Haemonchus contortus [4] = experiment: Compound was tested for % reduction of Haemonchus contortus worms in sheep dosed at 10 mg/kg by single ir injection; format: functional
In short: (§1)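 Lambs with baseline fecal egg counts on days 26–28 postinoculation randomised to groups and held in individual metabolism crates. A single 10 mg/kg BW intraruminal dose was given in PEG 200. Fecal EPG was measured daily. Total H. contortus worm counts were used to calculate % reduction as (TWC control − TWC treated)/TWC control × 100, against untreated controls.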

Haemonchus contortus [5] = experiment: The compound was tested for % reduction of Haemonchus contortus worms in gerbils dosed at 25 mg/kg.; format: functional
In short: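 Mongolian gerbils infected with H. contortus received one oral gavage at 25 mg/kg BW in DMSO/H2O. Untreated infected gerbils served as negative controls and levamisole-dosed gerbils as positive controls, three per group. Stomachs and contents were vortexed in saline, incubated at 35 °C for at least 1 h and stained with iodine. Worms were counted per gerbil and % reduction taken against the mean of infected untreated controls.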

[6] = (§2) Number of days posttreated in which >90% mortality of ASF was seen following exposure of insects to serum from sheep treated with 10 mg/kg of BW of compound by single ir injection; format: functional
In short: (§3)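 Parasitized sheep (two per compound) received a single intraruminal injection at 10 mg/kg BW in PEG 200. Blood was drawn daily for 14 days and left about 24 h to separate. Serum-soaked dental wicks were exposed to adult stable flies for 48 h, with mortality compared to a serum-only control. Days posttreatment giving >90% mortality were counted.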

Rattus norvegicus = species on record: Rattus norvegicus; experiment: Uncoupler concentration that reduced the respiratory control index by 50% of coupled rat liver mitochondria; format: functional
Haemonchus contortus [7] = experiment: The compound was tested for % Reduction of Haemonchus contortus worms in sheep dosed at 10 mg/kg by single ir injection; format: functional; in short: as §1
Stomoxys calcitrans [8] = experiment: as §2; format: functional; in short: as §3

SMILES: O=S(=O)(CS(=O)(=O)C(F)(F)F)c1ccc(OS(=O)(=O)C(F)(F)F)cc1
- ASF (Stomoxys calcitrans [1]): 100 p.p.m.

SMILES: O=S(=O)(CS(=O)(=O)C(F)(F)F)c1ccc(O)cc1
- ASF (Stomoxys calcitrans [1]): >100 p.p.m.

SMILES: O=S(=O)(CS(=O)(=O)C(F)(F)F)c1ccc(OC(F)(F)F)cc1
- logP [2]: 2.2
- pKa [3]: 4.1
- Reduction (Haemonchus contortus [4]): 100%
- Reduction (Haemonchus contortus [5]): 100%
- Days [6]: 10
- IC50 (Rattus norvegicus): 2950 µM
- ASF (Stomoxys calcitrans [1]): 25 p.p.m.

SMILES: O=S(=O)(c1ccc(OC(F)(F)F)cc1)C(Cl)(Cl)S(=O)(=O)C(F)(F)F
- ASF (Stomoxys calcitrans [1]): >100 p.p.m.

SMILES: CC(S(=O)(=O)c1ccc(Cl)c(Cl)c1)S(=O)(=O)C(F)(F)F (stereo not drawn)
- ASF (Stomoxys calcitrans [1]): 25 p.p.m.

SMILES: O=S(=O)(c1ccc(Cl)cc1)C(Cc1ccccc1)S(=O)(=O)C(F)(F)F (stereo not drawn)
- ASF (Stomoxys calcitrans [1]): >100 p.p.m.

SMILES: O=S(=O)(CS(=O)(=O)C(F)(F)F)c1ccc(C(F)(F)F)cc1
- logP [2]: 1
- pKa [3]: 4
- Reduction (Haemonchus contortus [4]): 100%
- Reduction (Haemonchus contortus [5]): 100%
- Days [6]: 0
- IC50 (Rattus norvegicus): 5400 µM
- ASF (Stomoxys calcitrans [1]): 50 p.p.m.

SMILES: COc1ccc(S(=O)(=O)CS(=O)(=O)C(F)(F)F)cc1
- ASF (Stomoxys calcitrans [1]): >100 p.p.m.

SMILES: CSC(S(=O)(=O)c1ccc(Cl)cc1)S(=O)(=O)C(F)(F)F (stereo not drawn)
- ASF (Stomoxys calcitrans [1]): >100 p.p.m.

SMILES: CCC(S(=O)(=O)c1ccc(Cl)cc1)S(=O)(=O)C(F)(F)F (stereo not drawn)
- ASF (Stomoxys calcitrans [1]): 50 p.p.m.

SMILES: O=S(=O)(CS(=O)(=O)C(F)(F)F)c1ccc(Cl)c(Cl)c1
- logP [2]: 1.7
- pKa [3]: 4
- Reduction (Haemonchus contortus [7]): 100%
- Reduction (Haemonchus contortus [5]): 100%
- Days (Stomoxys calcitrans [8]): 1
- IC50 (Rattus norvegicus): 3990 µM
- ASF (Stomoxys calcitrans [1]): >100 p.p.m.

SMILES: O=S(=O)(CS(=O)(=O)C(F)(F)F)c1ccc(Cl)cc1Cl
- ASF (Stomoxys calcitrans [1]): >100 p.p.m.

SMILES: CC(C)(C)Sc1ccc(S(=O)(=O)CS(=O)(=O)C(F)(F)F)cc1
- ASF (Stomoxys calcitrans [1]): >100 p.p.m.

SMILES: O=S(=O)(CS(=O)(=O)C(F)(F)F)c1ccc(SC(F)(F)C(F)F)cc1
- ASF (Stomoxys calcitrans [1]): >100 p.p.m.

SMILES: O=S(=O)(CS(=O)(=O)C(F)(F)F)c1ccc(SC(F)(F)C(F)F)c(Cl)c1
- ASF (Stomoxys calcitrans [1]): >100 p.p.m.

SMILES: O=S(=O)(CS(=O)(=O)C(F)(F)F)c1c(Cl)cccc1Cl
- ASF (Stomoxys calcitrans [1]): >100 p.p.m.

SMILES: O=S(=O)(CS(=O)(=O)C(F)(F)F)c1ccc(Br)cc1
- ASF (Stomoxys calcitrans [1]): 25 p.p.m.

SMILES: FC(F)(F)Oc1ccc(SCSC(F)(F)F)cc1
- ASF (Stomoxys calcitrans [1]): >100 p.p.m.

SMILES: CC(S(=O)(=O)c1ccc(OC(F)(F)F)cc1)S(=O)(=O)C(F)(F)F (stereo not drawn)
- logP [2]: 3
- pKa [3]: 6.2
- Reduction (Haemonchus contortus [4]): 100%
- Reduction (Haemonchus contortus [5]): 100%
- Days [6]: 6
- IC50 (Rattus norvegicus): 710 µM
- ASF (Stomoxys calcitrans [1]): 25 p.p.m.

SMILES: CS(=O)(=O)Oc1ccc(S(=O)(=O)CS(=O)(=O)C(F)(F)F)cc1
- ASF (Stomoxys calcitrans [1]): >100 p.p.m.

SMILES: O=S(=O)(CS(=O)(=O)C(F)(F)C(F)(F)C(F)(F)C(F)(F)F)c1ccc(OC(F)(F)F)cc1
- ASF (Stomoxys calcitrans [1]): 25 p.p.m.

SMILES: O=S(=O)(CS(=O)(=O)C(F)(F)F)c1ccc(OC(F)(F)C(F)F)cc1
- ASF (Stomoxys calcitrans [1]): 25 p.p.m.

SMILES: O=[N+]([O-])c1ccc(S(=O)(=O)CS(=O)(=O)C(F)(F)F)cc1
- ASF (Stomoxys calcitrans [1]): >100 p.p.m.

SMILES: O=S(=O)(c1ccc(OC(F)(F)F)cc1)C(CSc1cccc(F)c1)S(=O)(=O)C(F)(F)F (stereo not drawn)
- ASF (Stomoxys calcitrans [1]): 50 p.p.m.

SMILES: O=S(=O)(CS(=O)(=O)C(F)(F)F)c1ccc(Cl)cc1
- logP [2]: 1.9
- pKa [3]: 4.4
- Reduction (Haemonchus contortus [7]): 100%
- Reduction (Haemonchus contortus [5]): 100%
- Days (Stomoxys calcitrans [8]): 3
- IC50 (Rattus norvegicus): 4000 µM
- ASF (Stomoxys calcitrans [1]): 50 p.p.m.

SMILES: Cc1ccc(S(=O)(=O)CS(=O)(=O)C(F)(F)F)cc1
- ASF (Stomoxys calcitrans [1]): >100 p.p.m.

SMILES: O=S(=O)(c1ccc(OC(F)(F)F)cc1)C(CSc1ccc(Cl)cc1)S(=O)(=O)C(F)(F)F (stereo not drawn)
- ASF (Stomoxys calcitrans [1]): 50 p.p.m.

SMILES: O=S(=O)(CS(=O)(=O)C(F)(F)F)c1cccc(C(F)(F)F)c1
- ASF (Stomoxys calcitrans [1]): >100 p.p.m.

SMILES: O=S(=O)(CS(=O)(=O)C(F)(F)F)c1ccc(F)cc1
- logP [2]: 1.3
- pKa [3]: 4.6
- IC50 (Rattus norvegicus): 3150 µM
- ASF (Stomoxys calcitrans [1]): 100 p.p.m.

SMILES: O=S(=O)(CS(=O)(=O)C(F)(F)F)c1ccc(F)c(Cl)c1
- ASF (Stomoxys calcitrans [1]): 100 p.p.m.

SMILES: O=S(=O)(c1ccc(OC(F)(F)F)cc1)C(CSc1ccc(OC(F)(F)F)cc1)S(=O)(=O)C(F)(F)F (stereo not drawn)
- ASF (Stomoxys calcitrans [1]): 50 p.p.m.

SMILES: CC(S(=O)(=O)c1ccc(Cl)cc1)S(=O)(=O)C(F)(F)F (stereo not drawn)
- ASF (Stomoxys calcitrans [1]): 50 p.p.m.

SMILES: O=S(=O)(CS(=O)(=O)C(F)(F)F)c1ccccc1Cl
- ASF (Stomoxys calcitrans [1]): >100 p.p.m.

SMILES: CC(C)(C)c1ccc(S(=O)(=O)CS(=O)(=O)C(F)(F)F)cc1
- logP [2]: 2.4
- pKa [3]: 5.1
- IC50 (Rattus norvegicus): 2800 µM
- ASF (Stomoxys calcitrans [1]): >100 p.p.m.

SMILES: N#Cc1ccc(S(=O)(=O)CS(=O)(=O)C(F)(F)F)cc1
- ASF (Stomoxys calcitrans [1]): >100 p.p.m.

SMILES: Cc1cc(C(C#N)c2ccc(Cl)cc2)c(Cl)cc1NC(=O)c1cc(I)cc(I)c1O (stereo not drawn) [CLOSANTEL]
- IC50 (Rattus norvegicus): 927 µM

SMILES: O=S(=O)(c1ccc(OC(F)(F)F)cc1)C(CSc1ccc(F)cc1)S(=O)(=O)C(F)(F)F (stereo not drawn)
- Reduction (Haemonchus contortus [4]): 100%
- Reduction (Haemonchus contortus [5]): 100%
- Days [6]: 6
- ASF (Stomoxys calcitrans [1]): 50 p.p.m.

SMILES: O=S(=O)(CS(=O)(=O)C(F)(F)F)c1ccc(NS(=O)(=O)C(F)(F)F)cc1
- ASF (Stomoxys calcitrans [1]): 100 p.p.m.

SMILES: O=S(=O)(CS(=O)(=O)C(F)(F)F)c1ccccc1
- ASF (Stomoxys calcitrans [1]): 50 p.p.m.

SMILES: O=S(=O)(c1ccc(Cl)c(Cl)c1)C(Cc1ccc(C(F)(F)F)cc1)S(=O)(=O)C(F)(F)F (stereo not drawn)
- ASF (Stomoxys calcitrans [1]): 100 p.p.m.

SMILES: O=[N+]([O-])c1ccc(O)c([N+](=O)[O-])c1 [2,4-DINITROPHENOL]
- logP [2]: 1.5
- pKa [3]: 4.6
- IC50 (Rattus norvegicus): 1000 µM

SMILES: O=S(=O)(CS(=O)(=O)C(F)(F)F)c1cc(C(F)(F)F)cc(C(F)(F)F)c1
- ASF (Stomoxys calcitrans [1]): 50 p.p.m.
